Measurements as given in ChEMBL document CHEMBL4368903, “Identification of GSK3186899/DDD853651 as a Preclinical Development Candidate for the Treatment of Visceral Leishmaniasis” (J Med Chem, 2019).
Converted amounts (≈) assume the structure as drawn. The source made the active and inactive calls. No cut-off for these calls is given here.

What was measured:
CYP1A1 = experiment: Toxicity in Crl:WI(Han) rat assessed as increase in CYP1A1 gene expression in liver at 100 to 1000 mg/kg/day, po via gavage for 7 days; assay type: organism-based; conditions: Crl:WI(Han), liver, read-out: FC
Outline: (§1)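 Male Crl:WI(Han) rats given oral gavage daily for 7 days at 100, 300 and 1000 mg/kg/day. Clinical signs, macroscopic findings, clinical pathology versus controls, and a liver gene expression panel for hepatic toxicity mechanisms.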

[1] = Toxicity in Crl:WI(Han) rat assessed as stomach distension at 100 to 1000 mg/kg/day, po via gavage for 7 days; assay type: organism-based; conditions: in vivo, 168 h
Outline: (§2)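 Male Crl:WI(Han) rats received compound by oral gavage in a 7-day repeat-dose study at 100, 300 and 1000 mg/kg/day. Endpoints were in-life clinical signs (food consumption, body weight, piloerection), macroscopic observations, histopathology, clinical pathology and liver gene expression profiling.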

[2] = Toxicity in rabbit cardiac ventricular wedge assessed as QT shortening at 10 uM relative to control; assay type: tissue-based, Oryctolagus cuniculus, Cardiac ventricle
[3] = Intrinsic clearance in CD1 mouse liver microsomes at 0.5 uM after 3 to 30 mins in presence of NADPH by UPLC-MS/MS analysis; assay type: ADME, Microsome
Outline: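 0.5 μM compound with female CD1 mouse or human liver microsomes, started with excess NADPH in 50 mM potassium phosphate pH 7.4. Aliquots at 0, 3, 6, 9, 15 and 30 min quenched in acetonitrile with internal standard. UPLC-MS/MS; rate constant from exponential decay of compound/IS ratio. Verapamil as positive control.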

[4] = Toxicity in Crl:WI(Han) rat assessed as drug tolerability dose at 100 to 1000 mg/kg/day, po via gavage for 7 days; assay type: organism-based; conditions: in vivo, read-out: Activity
Outline: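 Male Crl:WI(Han) rats dosed by oral gavage once daily in a 7-day repeat-dose study at 100, 300 and 1000 mg/kg/day. Tolerated doses judged from in-life and clinical signs, macroscopic observations, histopathology, clinical pathology and liver gene expression profiling versus controls.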

[5] = Therapeutic index, ratio of fCmax in conscious unrestrained telemetered Crl:WI(Han) rat at 300 mg/kg/day, po via gavage for 7 days measured on day 1 to fCmax in Leishmania donovani LV9 amastigotes infected BALB/c mouse at 25 mg/kg, po administered bid for 10 days measured on day 1; assay type: organism-based; conditions: in vivo, read-out: TI
Outline: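 Index = free Cmax on day 1 of the rat cardiovascular study / free Cmax on day 1 of the mouse efficacy model. Rat arm: conscious, unrestrained, telemetered male CRL:WI(Han) rats given a single oral dose (up to 1000 mg/kg). Mouse arm: female BALB/c infected i.v. with L. donovani LV9 amastigotes, dosed orally twice daily from day 7 post-infection in 0.5% HPMC, 0.4% Tween 80, 0.5% benzyl alcohol.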

[6] = Cardiotoxicity in Crl:WI(Han) rat up to 600 mg/kg, po via gavage; assay type: toxicity, organism-based; conditions: in vivo
Leishmania donovani [7] = experiment: Antileishmanial activity against Leishmania donovani LV9 amastigotes infected in BALB/c mouse assessed as suppression of parasite load within liver at 25 mg/kg, po administered bid for 10 days relative to control; assay type: functional
Outline: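 Female BALB/c mice, 5 per group, infected i.v. with about 2×10^7 L. donovani LV9 amastigotes harvested from infected hamster spleen. Oral dosing starts day 7 post-infection, in 0.5% HPMC/0.4% Tween 80/0.5% benzyl alcohol, or 10% DMSO/60% PEG400/30% water for the 5-day 50 mg/kg regimen. Dosing solutions made fresh daily. Killed day 14 (5-day) or 19 (10-day). Liver smears give LDU (amastigotes/500 nucleated cells × organ weight). Mean LDU compared with vehicle control gives % suppression.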

[8] = Toxicity in Crl:WI(Han) rat assessed as kidney vacuolation at 300 mg/kg/day, po via gavage for 7 days by histological analysis; assay type: organism-based; conditions: in vivo, 168 h; outline: as §2
[9] = Kinetic aqueous solubility of the compound in phosphate buffer at pH 7.4 by CLND assay; assay type: physicochemical; conditions: phosphate buffer, read-out: Kinetic_solubility
Outline: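 From 10 mM DMSO stock diluted 1:20 into pH 7.4 PBS, equilibrated 1 h at RT, filtered. Filtrate quantified by calibrated flow-injection CLND. Dynamic range 1–500 μM.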

[10] = Mutagenicity in Salmonella typhimurium at 1500 ug/plate by Ames test; assay type: toxicity; conditions: salmonella enterica subsp. enterica serovar typhimurium
Cytochrome P450 3A4 = Cytochrome P450 3A4 (Homo sapiens, UniProt P08684); experiment: Inhibition of CYP3A4 in human liver microsomes using midazolam as substrate preincubated for 20 mins followed by substrate addition and measured after 5 mins by LC-MS/MS analysis; assay type: ADME
Cytochrome P450 3A4, sequence (P08684 whole entry): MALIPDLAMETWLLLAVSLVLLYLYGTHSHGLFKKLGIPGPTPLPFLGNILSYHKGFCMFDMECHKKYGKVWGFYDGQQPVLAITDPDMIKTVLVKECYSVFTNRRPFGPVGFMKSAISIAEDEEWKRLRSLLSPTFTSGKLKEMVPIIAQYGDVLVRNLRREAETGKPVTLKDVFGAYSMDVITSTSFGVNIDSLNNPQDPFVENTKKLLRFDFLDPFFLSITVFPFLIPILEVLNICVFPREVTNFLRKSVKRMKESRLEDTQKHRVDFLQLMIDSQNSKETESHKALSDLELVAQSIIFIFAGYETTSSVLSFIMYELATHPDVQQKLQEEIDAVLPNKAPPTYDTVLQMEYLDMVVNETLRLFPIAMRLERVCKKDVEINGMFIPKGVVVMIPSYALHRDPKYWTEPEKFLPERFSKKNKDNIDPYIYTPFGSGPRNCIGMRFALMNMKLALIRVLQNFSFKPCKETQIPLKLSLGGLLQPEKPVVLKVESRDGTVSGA
Outline: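 Pooled human liver microsomes (final 0.1 mg/mL) with midazolam marker substrate, monitoring CYP3A4-specific metabolite. Test compound at eight concentrations, 0.1–100 μM, final organic ≤0.5%. Preincubated at 37 °C for 20 min, then substrate or cofactor added and incubated 5 min at 37 °C. Stopped with ice-cold acetonitrile; LC-MS/MS read-out gives pIC50.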

[11] = Ratio of AUC (0 to 24 hrs) in conscious unrestrained telemetered Crl:WI(Han) rat at 300 mg/kg/day, po via gavage for 7 days measured on day 7 to AUC (0 to 24 hrs) in Leishmania donovani LV9 amastigotes infected BALB/c mouse at 25 mg/kg, po administered bid for 10 days measured on day 10; assay type: ADME, organism-based; conditions: in vivo, read-out: TI
Outline: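 Index = AUC0–24 on day 7 of the rat study / AUC0–24 on day 10 of the mouse efficacy model. Rat arm: male Crl:WI(Han) rats, oral gavage once daily for 7 days at 100, 300 or 1000 mg/kg/day. Mouse arm: female BALB/c infected i.v. with ~2×10^7 L. donovani LV9 amastigotes, dosed orally twice daily for 10 days from day 7 post-infection in 0.5% HPMC, 0.4% Tween 80, 0.5% benzyl alcohol.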

[12] = Toxicity in Crl:WI(Han) rat at 100 to 1000 mg/kg/day, po via gavage for 7 days; assay type: organism-based; conditions: in vivo, 168 h; outline: as §2
[13] = Solubility of compound in fasted simulated intestinal fluid at 1 mg after 4 hrs by HPLC-UV analysis; assay type: physicochemical; conditions: fasted simulated intestinal fluid
Outline: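 1 mg solid shaken in 1 mL FaSSIF (3 mM sodium taurocholate, 0.75 mM lecithin, phosphate buffer pH 6.5) at 900 rpm for 4 h at room temperature, then filtered. Supernatant quantified by HPLC-UV against single-point DMSO calibration. Range 1–1000 μg/mL.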

[14] = Toxicity in Crl:WI(Han) rat assessed as reduction in food consumption at 1000 mg/kg/day, po via gavage for 7 days; assay type: organism-based; conditions: in vivo, 168 h; outline: as §2
Leishmania donovani [15] = experiment: Antileishmanial activity against Leishmania donovani […] in human THP1 cells by intramacrophage assay; assay type: functional, organism-based; conditions: Leishmania donovani, THP-1
[16] = Toxicity in Crl:WI(Han) rat assessed as effect on liver gene expression in liver at 100 to 1000 mg/kg/day, po via gavage for 7 days; assay type: organism-based; conditions: in vivo, 168 h; outline: as §1
[17] = Toxicity in Crl:WI(Han) rat assessed as irregular breathing at 1000 mg/kg/day, po via gavage for 7 days; assay type: organism-based; conditions: in vivo, 168 h; outline: as §1
[18] = Toxicity in Crl:WI(Han) rat assessed as piloerection at 1000 mg/kg/day, po via gavage for 7 days; assay type: organism-based; conditions: in vivo, 168 h; outline: as §2
[19] = target: Cyclin-dependent kinase 2 (Homo sapiens) (UniProt P24941); experiment: Inhibition of human CDK2 by kinobeads-based assay
[20] = Dissociation constant, pKa of the compound by UV-spectroscopy; assay type: physicochemical
Outline: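 Sirius T3 acid–base titration with UV read-out: 5 μL of 10 mM sample, absorbance over 54 pH values in about 5 min. Methanol cosolvent with Yasuda–Shedlovsky extrapolation used when precipitation occurred.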

[21] = target: Voltage-gated inwardly rectifying potassium channel KCNH2 (Homo sapiens, UniProt Q12809); experiment: Inhibition of human ERG by patch clamp assay
Voltage-gated inwardly rectifying potassium channel KCNH2, sequence (Q12809 whole entry): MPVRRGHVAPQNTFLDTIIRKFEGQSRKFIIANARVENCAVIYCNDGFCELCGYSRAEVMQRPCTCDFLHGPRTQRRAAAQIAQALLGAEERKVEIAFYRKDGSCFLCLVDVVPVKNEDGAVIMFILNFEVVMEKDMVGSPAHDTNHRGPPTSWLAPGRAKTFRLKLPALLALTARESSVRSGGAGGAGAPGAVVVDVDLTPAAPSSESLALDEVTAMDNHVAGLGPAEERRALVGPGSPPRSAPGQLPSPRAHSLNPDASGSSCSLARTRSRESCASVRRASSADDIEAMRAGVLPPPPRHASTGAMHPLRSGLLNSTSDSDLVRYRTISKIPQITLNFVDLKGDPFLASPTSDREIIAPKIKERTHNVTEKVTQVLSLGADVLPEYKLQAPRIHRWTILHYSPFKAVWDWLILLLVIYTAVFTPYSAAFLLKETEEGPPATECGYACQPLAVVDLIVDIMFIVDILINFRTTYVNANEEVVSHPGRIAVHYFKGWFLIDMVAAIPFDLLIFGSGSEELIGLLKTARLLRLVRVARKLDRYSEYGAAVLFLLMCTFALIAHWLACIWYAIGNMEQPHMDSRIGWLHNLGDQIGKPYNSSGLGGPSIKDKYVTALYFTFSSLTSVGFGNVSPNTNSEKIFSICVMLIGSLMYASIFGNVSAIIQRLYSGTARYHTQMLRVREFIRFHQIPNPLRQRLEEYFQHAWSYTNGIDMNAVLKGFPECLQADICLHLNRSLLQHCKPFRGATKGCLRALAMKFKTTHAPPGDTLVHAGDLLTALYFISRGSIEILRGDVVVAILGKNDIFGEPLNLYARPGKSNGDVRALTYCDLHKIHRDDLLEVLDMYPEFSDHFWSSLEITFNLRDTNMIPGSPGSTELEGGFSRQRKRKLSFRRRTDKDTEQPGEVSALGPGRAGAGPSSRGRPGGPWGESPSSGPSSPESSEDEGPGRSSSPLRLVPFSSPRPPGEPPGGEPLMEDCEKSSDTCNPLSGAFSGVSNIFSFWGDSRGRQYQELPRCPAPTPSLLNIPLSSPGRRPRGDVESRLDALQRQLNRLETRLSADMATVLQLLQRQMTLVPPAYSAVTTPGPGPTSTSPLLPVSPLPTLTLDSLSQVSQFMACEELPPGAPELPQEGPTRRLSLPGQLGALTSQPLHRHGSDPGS

Lymphoma cell line = experiment: Clastogenicity in mouse Lymphoma cells at 5 ug/ml; assay type: toxicity, cell-based
[22] = Toxicity in Crl:WI(Han) rat assessed as multiple organ changes at 1000 mg/kg/day, po via gavage for 7 days by histological analysis; assay type: organism-based; conditions: in vivo, 168 h; outline: as §2
[23] = Toxicity in Crl:WI(Han) rat assessed as pancreas vacuolation at 300 mg/kg/day, po via gavage for 7 days by histological analysis; assay type: organism-based; conditions: in vivo, 168 h; outline: as §2

COc1ccccc1-c1n[nH]c2nc(N[C@H]3CC[C@H](NS(=O)(=O)CCC(F)(F)F)CC3)nc(OC)c12
fold induction at 168 h (CYP1A1): 43 | Activity [1]: Toxic | Activity [2]: 11.3% | CLH [3]: 1.1 mL/min/g | MTD at 168 h [4]: 100 to 300 mg/kg | selectivity ratio [5]: 12 | Activity [6]: Non-Toxic | Activity (Leishmania donovani [7]): >95% | Activity [8]: Toxic | solubility kinetic [9]: 68 µM (≈ 35.9 µg/mL) | Activity [10]: Non-Toxic | IC50 (Cytochrome P450 3A4): 6.31 µM | selectivity ratio [11]: 19 | Activity [12]: Toxic | solubility at 4 h [13]: 25 to 130 µg/mL (≈ 47.3 to 246 µM) | Activity [14]: Toxic | EC50 (Leishmania donovani [15]): 0.398 µM | Activity [16]: Non-Toxic | Activity [17]: Toxic | Activity [18]: Toxic | inhibition [19]: Active | pKa [20]: 4.1 | IC50 [21]: 17.5 µM | Activity (Lymphoma cell line): Non-Toxic | Activity [22]: Toxic | Activity [23]: Toxic
